Data published in ChEMBL document CHEMBL1921745, “CCR2 receptor antagonists: optimization of biaryl sulfonamides to increase activity in whole blood” (Bioorg Med Chem Lett, 2011).

Assays:
[1] = biological target: T1, C-C chemokine receptor type 2 (Homo sapiens, UniProt P41597); assay: Antagonist activity at CCR2 receptor in human whole blood assessed as inhibition of MCP-1 induced monocyte shape change pretreated for 15 mins before MCP-1 challenge measured after 5 mins by flow cytometry; type: functional, tissue-based; details: read-out: pA2 (converted)
Method in brief: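 Fresh blood from healthy human donors, preincubated 15 minutes with antagonist, then stimulated 5 minutes with a range of MCP-1 concentrations. Samples fixed rapidly and analysed by flow cytometry for increase in monocyte side scatter, plotted against MCP-1 concentration. pA2 derived by comparison with the MCP-1 dose response in vehicle-treated blood.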
Target sequence in this assay (P41597 whole entry): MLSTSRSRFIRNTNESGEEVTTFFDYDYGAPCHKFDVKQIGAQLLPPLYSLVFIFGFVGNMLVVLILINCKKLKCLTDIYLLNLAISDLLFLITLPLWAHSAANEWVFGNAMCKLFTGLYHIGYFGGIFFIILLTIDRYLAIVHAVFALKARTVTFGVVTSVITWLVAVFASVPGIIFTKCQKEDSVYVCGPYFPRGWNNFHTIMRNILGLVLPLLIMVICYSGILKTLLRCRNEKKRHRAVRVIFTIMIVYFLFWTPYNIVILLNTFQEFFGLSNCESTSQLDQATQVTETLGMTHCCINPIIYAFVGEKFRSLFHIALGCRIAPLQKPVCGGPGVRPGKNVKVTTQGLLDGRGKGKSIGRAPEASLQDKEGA

[2] = biological target: T1, C-C chemokine receptor type 2; assay: Antagonist activity at human CCR2 receptor expressed in CHO cells assessed as inhibition of MCP1-induced [35S]-GTPgammaS binding after 3 hrs; type: functional, cell-based
Target sequence in this assay (P41597 whole entry): as above

[3] = biological target: T2, C-C chemokine receptor type 4 (Homo sapiens, UniProt P51679); assay: Antagonist activity at CCR4; type: functional
T2 sequence (P51679 whole entry): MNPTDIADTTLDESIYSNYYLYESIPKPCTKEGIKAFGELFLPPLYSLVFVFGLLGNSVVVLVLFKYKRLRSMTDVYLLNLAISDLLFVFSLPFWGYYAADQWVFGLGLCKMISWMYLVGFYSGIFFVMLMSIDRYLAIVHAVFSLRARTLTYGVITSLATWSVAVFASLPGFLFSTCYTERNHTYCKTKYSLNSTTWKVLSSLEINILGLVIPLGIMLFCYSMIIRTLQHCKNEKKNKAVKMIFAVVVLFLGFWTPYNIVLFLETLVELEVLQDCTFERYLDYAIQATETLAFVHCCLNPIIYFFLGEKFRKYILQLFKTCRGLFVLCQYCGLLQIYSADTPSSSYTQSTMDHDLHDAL

[4] = Half life in rat at 1 mg/kg, iv and 2 mg/kg, po; type: ADME, organism-based; details: in vivo
Mus musculus = assay: Reduction of monocyte recruitment in CCR2 deficient C57BL/6 mouse thioglycolate-induced peritonitis model at 40 mg/kg, po administered 3 hrs before thioglycolate challenge relative to control; type: functional; set-up: scale not given: the % may be the effect or the level left; details: in the assay text read “humanized CCR2 knock-in” for “CCR2 deficient”
Method in brief: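 Thioglycolate-induced peritonitis model in humanized CCR2 knock-in mice. Antagonist given orally at 40 mg/kg and monocyte recruitment compared with a vehicle group.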

[5] = Lipophilicity, log D of the compound; type: physicochemical; details: octanol/water
[6] = Volume of distribution at steady state in rat at 1 mg/kg, iv and 2 mg/kg, po; type: ADME, organism-based; details: in vivo, read-out: Vdss
[7] = Oral bioavailability in rat at 2 mg/kg; type: ADME, organism-based; details: in vivo
[8] = Cmax in rat at 1 mg/kg, iv and 2 mg/kg, po; type: ADME, organism-based; details: in vivo
[9] = Cmax in satellite C57BL/6 mouse at 40 mg/kg, po; type: ADME, organism-based; set-up: dose 40 mg/kg, route oral; details: in vivo
Method in brief: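 Female C57Bl/6 satellite mice from the peritonitis study were given 40 mg/kg orally, with blood levels followed over about 7 hours.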

[10] = Clearance in rat at 1 mg/kg, iv and 2 mg/kg, po; type: ADME, organism-based; details: in vivo
[11] = biological target: T3, C-C chemokine receptor type 1 (Homo sapiens, UniProt P32246); assay: Antagonist activity at CCR1; type: functional
T3 sequence (P32246 whole entry): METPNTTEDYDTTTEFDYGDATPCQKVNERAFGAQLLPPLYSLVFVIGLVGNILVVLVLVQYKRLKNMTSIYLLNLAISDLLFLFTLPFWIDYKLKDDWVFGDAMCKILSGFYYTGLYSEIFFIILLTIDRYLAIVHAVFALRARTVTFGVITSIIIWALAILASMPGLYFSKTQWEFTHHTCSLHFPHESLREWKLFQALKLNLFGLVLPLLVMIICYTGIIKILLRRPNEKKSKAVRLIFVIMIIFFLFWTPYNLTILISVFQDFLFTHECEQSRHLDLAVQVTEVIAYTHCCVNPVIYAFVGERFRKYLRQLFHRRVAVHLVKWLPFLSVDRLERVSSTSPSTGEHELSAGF

[12] = biological target: T1, C-C chemokine receptor type 2; assay: Antagonist activity at human CCR2 receptor expressed in CHO cells assessed as inhibition of MCP1-induced [35S]-GTPgammaS binding after 3 hrs in presence of 5% human serum albumin; type: functional, cell-based
Method in brief: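 GTPγS functional assay at CCR2 run side by side with the HSA-free primary assay. HSA present at 0.2% w/v, described as 5% of physiological concentration.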
Target sequence in this assay (P41597 whole entry): as the sequence (P41597 whole entry) above

[13] = biological target: T1, C-C chemokine receptor type 2; assay: Ratio of IC50 for human CCR2 receptor in presence of 5% human serum to IC50 for human CCR2 receptor
Target sequence in this assay (P41597 whole entry, looked up): as the sequence (P41597 whole entry) above

[14] = biological target: Voltage-gated inwardly rectifying potassium channel KCNH2 (Homo sapiens, UniProt Q12809); assay: Inhibition of human ERG
Voltage-gated inwardly rectifying potassium channel KCNH2, sequence (Q12809 whole entry): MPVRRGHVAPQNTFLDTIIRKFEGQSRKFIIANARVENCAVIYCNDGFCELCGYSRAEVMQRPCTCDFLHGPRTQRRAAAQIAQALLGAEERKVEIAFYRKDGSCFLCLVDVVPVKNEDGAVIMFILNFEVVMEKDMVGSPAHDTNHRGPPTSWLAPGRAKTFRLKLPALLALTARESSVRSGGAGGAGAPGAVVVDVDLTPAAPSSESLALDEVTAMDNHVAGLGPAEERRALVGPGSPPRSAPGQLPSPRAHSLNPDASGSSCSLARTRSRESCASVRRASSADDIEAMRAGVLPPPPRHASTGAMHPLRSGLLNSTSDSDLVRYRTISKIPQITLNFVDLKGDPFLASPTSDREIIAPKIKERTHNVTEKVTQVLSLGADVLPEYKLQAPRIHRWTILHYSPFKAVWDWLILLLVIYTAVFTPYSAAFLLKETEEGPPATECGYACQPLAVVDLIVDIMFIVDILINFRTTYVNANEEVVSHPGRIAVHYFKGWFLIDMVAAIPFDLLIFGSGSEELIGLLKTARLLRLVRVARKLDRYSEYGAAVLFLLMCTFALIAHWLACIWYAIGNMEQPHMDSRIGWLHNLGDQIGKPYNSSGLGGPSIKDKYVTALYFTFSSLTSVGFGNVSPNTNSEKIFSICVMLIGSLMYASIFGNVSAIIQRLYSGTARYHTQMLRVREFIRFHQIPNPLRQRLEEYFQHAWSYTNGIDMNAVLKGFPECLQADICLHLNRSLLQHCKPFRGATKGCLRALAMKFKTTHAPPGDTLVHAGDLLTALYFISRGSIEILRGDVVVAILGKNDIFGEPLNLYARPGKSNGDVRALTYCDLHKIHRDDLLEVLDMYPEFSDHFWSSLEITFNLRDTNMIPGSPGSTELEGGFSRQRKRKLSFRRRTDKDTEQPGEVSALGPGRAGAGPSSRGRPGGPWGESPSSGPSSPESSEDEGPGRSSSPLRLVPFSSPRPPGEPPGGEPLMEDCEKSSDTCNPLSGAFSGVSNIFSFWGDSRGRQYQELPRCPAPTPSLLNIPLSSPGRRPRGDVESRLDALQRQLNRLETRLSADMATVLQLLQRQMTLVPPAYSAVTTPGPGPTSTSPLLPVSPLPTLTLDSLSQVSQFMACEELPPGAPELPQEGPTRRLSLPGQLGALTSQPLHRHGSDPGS

[15] = Oral bioavailability in rat at 1.5 mg/kg; type: ADME, organism-based; details: in vivo
[16] = Clearance in rat at 1 mg/kg, iv and 1.5 mg/kg, po; type: ADME, organism-based; details: in vivo
[17] = Cmax in rat at 1 mg/kg, iv and 1.5 mg/kg, po; type: ADME, organism-based; details: in vivo
[18] = Volume of distribution at steady state in rat at 1 mg/kg, iv and 1.5 mg/kg, po; type: ADME, organism-based; details: in vivo, read-out: Vdss
[19] = Half life in rat at 1 mg/kg, iv and 1.5 mg/kg, po; type: ADME, organism-based; details: in vivo

SMILES	Kb [1] [nM]	Ki [2] [nM]	Ki [12] [nM]	fold change (FC) [13]	also measured
O=C(NCCN1CCCCC1)c1cccc(Oc2ncc(Cl)cc2NS(=O)(=O)c2ccc(Cl)c(Cl)c2)c1		79	1260	16	
O=C(NCCN1CCNCC1)c1cccc(Oc2ncc(Cl)cc2NS(=O)(=O)c2ccc(Cl)c(Cl)c2)c1		200	2510	13	
O=C(NCCN1CCCCC1)c1ccc(Oc2ccc(Cl)cc2NS(=O)(=O)c2ccc(Cl)c(Cl)c2)cc1	3160	63			
O=C(NCCN1CCCC1)c1cccc(Oc2ncc(Cl)cc2NS(=O)(=O)c2ccc(Cl)c(Cl)c2)c1		100	1000	10	
COc1cc(C(=O)NCCN2CCCCC2)ccc1Oc1ccc(Cl)cc1NS(=O)(=O)c1ccc(Cl)c(C(F)(F)F)c1	1000	25			
O=C(NCCN1CCC(F)(F)C1)c1ccc(Oc2ccc(Cl)cc2NS(=O)(=O)c2ccc(Cl)c(C(F)(F)F)c2)cc1	3980	63			
O=C(NCCN1CCCC1)c1ccccc1Oc1ncc(Cl)cc1NS(=O)(=O)c1ccc(Cl)c(Cl)c1		631	2510	4	
O=C(NCCN1CCCCC1)c1ccccc1Oc1ncc(Cl)cc1NS(=O)(=O)c1ccc(Cl)c(Cl)c1		794	1590	2	
O=C(NCCN1CCCCC1)c1ccc(Oc2ncc(Cl)cc2NS(=O)(=O)c2ccc(Cl)c(Cl)c2)cc1	1580	13	20	1.5	
O=C(NCCN1CCCC1)c1ccc(Oc2ncc(Cl)cc2NS(=O)(=O)c2ccc(Cl)c(Cl)c2)cc1		13	63	5	
COc1cc(Oc2ccc(C(=O)NCCN3CCCCC3)cc2)c(NS(=O)(=O)c2ccc(Cl)c(C(F)(F)F)c2)cc1Cl	398	10			
Cc1cc(C(=O)NCCN2CCCCC2)ccc1Oc1ccc(Cl)cc1NS(=O)(=O)c1ccc(Cl)c(C(F)(F)F)c1	2510	25			
O=C(NCCN1CCNCC1)c1ccc(Oc2ncc(Cl)cc2NS(=O)(=O)c2ccc(Cl)c(Cl)c2)cc1		40	251	6	
Cc1cc(Oc2ccc(C(=O)NCCN3CCCCC3)cc2)c(NS(=O)(=O)c2ccc(Cl)c(C(F)(F)F)c2)cc1Cl	1260	16			
Cc1ncccc1Oc1ncc(Cl)cc1NS(=O)(=O)c1ccc(Cl)c(Cl)c1			1260	126	

Continued, in another order:

Kb [1] [nM]	Ki [2] [nM]	Ki [12] [nM]	fold change (FC) [13]	SMILES	also measured
398	4			COc1cc(Oc2ccc(C(=O)NCCN3CCCC3)cc2)c(NS(=O)(=O)c2ccc(Cl)c(C(F)(F)F)c2)cc1Cl	
398	3			O=C(NCCN1CCCCC1)c1ccc(Oc2ncc(Cl)cc2NS(=O)(=O)c2ccc(Cl)c(C(F)(F)F)c2)cc1	IC50 [3]: > 10000 nM; half-life [4]: 0.9 h; Activity (Mus musculus): 54%; logD [5]: 3.2; Vd [6]: 1.9 L/kg; bioavailability [7]: 10%; Cmax [8]: 624 ng/mL; Cmax [9]: 1520 ng/mL; clearance [10]: 39 mL/min/kg; IC50 [11]: > 25100 nM
501	2			O=C(NCCN1CCCC1)c1ccc(Oc2ccc(Cl)cc2NS(=O)(=O)c2ccc(Cl)c(C(F)(F)F)c2)cc1	
251	6			COc1cc(C(=O)NCCN2CCCC2)ccc1Oc1ccc(Cl)cc1NS(=O)(=O)c1ccc(Cl)c(C(F)(F)F)c1	IC50 [3]: > 10000 nM; Activity (Mus musculus): 56%; IC50 [14]: 25100 nM; logD [5]: 2.3; Cmax [9]: 1970 ng/mL; bioavailability [15]: 37%; clearance [16]: 17 mL/min/kg; Cmax [17]: 652 ng/mL; Vd [18]: 2.7 L/kg; half-life [19]: 3.9 h; IC50 [11]: > 25100 nM
631	10			O=C(NCCN1CCCCC1)c1ccc(Oc2ccc(Cl)cc2NS(=O)(=O)c2ccc(Cl)c(C(F)(F)F)c2)cc1	
501	8			Cc1cc(C(=O)NCCN2CCCC2)ccc1Oc1ccc(Cl)cc1NS(=O)(=O)c1ccc(Cl)c(C(F)(F)F)c1	
398	8			Cc1cc(Oc2ccc(C(=O)NCCN3CCCC3)cc2)c(NS(=O)(=O)c2ccc(Cl)c(C(F)(F)F)c2)cc1Cl	
